Results gathered from unrelated publications.
Protocols differ between the studies behind these lines.
Target: NT-3 growth factor receptor (NTRK3, Homo sapiens, UniProt Q16288)
Read-out: enzyme activity
Mode: inhibitor

O=C(Nc1ccc2[nH]ncc2c1)c1cccc(NC(=O)c2cc(C(F)(F)F)ccc2F)c1  inhibition (FRET; 1 µM): 12.1%
COc1cc2ncnc(Nc3ccc(Oc4ccccc4)c(C)c3C)c2cc1OC  inhibition (1 µM): 3%
O=C(Nc1ccc(Br)cc1)Nc1cccc(C(=O)Nc2ccc3[nH]ncc3c2)c1  inhibition (FRET; 1 µM): 13.7%
CCOc1cc(-c2nncn2C)ccc1Nc1ncc2cc(C)nc(NCC(C)(C)C)c2n1  inhibition (FRET; 1 µM): < 15%
O=C(Cc1ccc(C(F)(F)F)cc1)Nc1cccc(C(=O)Nc2ccc3[nH]ncc3c2)c1  inhibition (FRET; 1 µM): 21.9%
CC/C(=N\NC(=O)NCc1cccc(O)c1)c1ccc(O)c(C)c1O  inhibition (0.1 µM): 0.4%
CNC(=O)c1cc2c(Oc3ccc(NC(=O)C4(C(=O)Nc5ccc(F)cc5)CC4)cc3)ccnc2cc1OC  inhibition (radiometric; 1 µM): 79%
CCCS(=O)(=O)Nc1ccc(F)c(C(=O)c2c[nH]c3ncc(-c4ccc(Cl)cc4)cc23)c1F  inhibition (1 µM): < 10%
COc1cc2ncnc(Nc3ccc(Oc4ccccc4)cc3C)c2cc1OC  inhibition (1 µM): 13%
CN1CC(Oc2cnc(C#N)cc2-c2ccn3nc(NC(=O)C4CC4)cc3c2)C1  inhibition (1 µM): 51%
